Experimental data from ChEMBL document CHEMBL2321691 (J Med Chem, 2013).
Active and inactive are the calls of the source. The rule behind the calls is not given here.

Columns and labels:
HT-29 = assay: Cytotoxicity against human HT-29 cells assessed as growth inhibition after 72 hrs by XTT assay; type: functional, cell-based; conditions: HT-29, 72 h
Method in brief: (§1)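 Cells seeded at 1.5 x 10^3 per well (A549, HeLa, HT-29) or 3 x 10^3 (HL-60) in medium with 10% heat-inactivated FBS. Compound tested from 10-5 to 10-13 M for 72 h at 37 °C, then XTT readout. […] Triplicate wells, three experiments; mean ± S.D.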

HL-60 = assay: Cytotoxicity against human HL60 cells assessed as growth inhibition after 72 hrs by XTT assay; type: functional, cell-based; conditions: HL-60, 72 h; method in brief: as §1
Bos taurus = organism: Bos taurus; assay: Inhibition of bovine brain tubulin polymerization at 20 uM after 30 mins by spectrophotometry
Method in brief: (§2)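 Bovine brain tubulin at 1.5 mg/mL, pH 6.7, in 0.1 M MES, 1 mM EGTA, 1 mM MgCl2, 1 mM β-ME, 1.5 mM GTP with ligand. Incubated 20 °C for 30 min, then on ice 10 min. Assembly read as the A450 rise on a shift from 4 to 38 °C; inhibition is plateau minus baseline against ligand-free control. IC50 from monoexponential fits.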

[1] = Inhibition of bovine brain tubulin polymerization after 30 mins by spectrophotometry; design: species or system Bos taurus; method in brief: as §2
HeLa [2] = assay: Cytotoxicity against human HeLa cells assessed as growth inhibition after 72 hrs by XTT assay
A549 = assay: Cytotoxicity against human A549 cells assessed as growth inhibition after 72 hrs by XTT assay; type: functional, cell-based; conditions: A549, 72 h; method in brief: as §1
HeLa [3] = assay: Inhibition of microtubule system in human HeLa cells at 10 nM after 18 hrs by confocal microscopic analysis; type: cell-based
Method in brief: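 HeLa cells grown on poly-L-lysine coverslips and treated 18 h at 10^-8 M. Washed in HPEM (pH 6.6), fixed 15 min in 4% paraformaldehyde, permeabilized with 0.5% Triton X-100. Stained with anti-α-tubulin (1:150, 1 h), then CY3 anti-mouse IgG (1:100, 1 h, 4 °C). Imaged by confocal microscopy; representative of at least three experiments.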

HeLa [4] = assay: Induction of apoptosis in human HeLa cells assessed as processing of procaspase-3 into the p19/p17 active form at 50 nM by Western blotting analysis; type: functional, cell-based
Method in brief: (§3)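 HeLa cells given 50 nM compound for several times; untreated controls run in parallel. About 5 x 10^6 cells lysed and run on reducing SDS gels (12% for caspase-3, 8% for PARP), then blotted to nitrocellulose. Probed overnight with anti-active caspase-3 (p19/p17) or C2.10 anti-PARP (116 kDa and p85), each 1:1000. β-actin loading control; ECL detection. Three experiments.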

HeLa [5] = assay: Induction of apoptosis in human HeLa cells assessed as PARP cleavage at 50 nM by Western blotting analysis; type: functional, cell-based; method in brief: as §3
HeLa [6] = assay: Induction of apoptosis in human HeLa cells assessed as accumulation at sub-G0/G1 phase at 50 nM after 72 hrs by […] analysis; type: functional, cell-based
HeLa [7] = assay: Cell cycle arrest in human HeLa cells assessed as accumulation at G2/M phase at 10^-8 M incubated for 18 hrs by propidium iodide staining-based FACS flow cytometric analysis relative to control; type: functional
Method in brief: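 HeLa cells treated 18 h at 10^-8 M, with untreated controls run in parallel. 2-4 x 10^5 cells fixed overnight in 70% ethanol at 4 °C, washed in PBS, then incubated 1 h at room temperature with 1 mg/mL RNAse A and 20 µg/mL propidium iodide. DNA content read by FACSCalibur flow cytometry; percentage of cells in G2/M. Representative of three experiments.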

inhibition (Bos taurus) | IC50 [1] | Compound | IC50 (HT-29) | IC50 (HL-60) | IC50 (HeLa [2]) | IC50 (A549) | inhibition (HeLa [3]) | Activity (HeLa [4]) | Activity (HeLa [5]) | Activity (HeLa [6]) | Activity (HeLa [7])
89% | 2200 nM | C=C(c1ccc2c(c1)c(C#N)cn2C)c1ccc(OC)c(OC)c1OC | 32 nM | 27 nM | 32 nM | 360 nM |  |  |  |  | 
2% |  | COc1cc(C(O)c2nc3cc(Br)ccc3n2C)cc(OC)c1OC (stereo not drawn) | > 10000 nM | > 10000 nM | > 10000 nM | > 10000 nM |  |  |  |  | 
37% |  | COc1cc(C(=O)c2nc3cc(Br)ccc3n2C)cc(OC)c1OC | 340 nM | 29 nM | 190 nM | 400 nM |  |  |  |  | 
100% | 400 nM | COc1ccc(C(=O)c2ccc3c(ccn3C)c2)c(OC)c1OC | 240 nM | 240 nM |  | 380 nM |  |  |  |  | 
98% | 4000 nM | C=C(c1ccc2c(c1)c(C=O)cn2C)c1ccc(OC)c(OC)c1OC | 230 nM | 32 nM | 32 nM | 1800 nM | Active |  |  |  | 
90% |  | COc1cc(C(C)c2ccc3c(c2)c(C)cn3C)cc(OC)c1OC (stereo not drawn) | 310 nM | 280 nM | 310 nM | 320 nM |  |  |  |  | 
73% |  | COc1ccc(C(=O)c2ccc3c(c2)c(C=O)cn3C)c(OC)c1OC | 5300 nM | 780 nM | 780 nM | > 10000 nM |  |  |  |  | 
32% |  | C=C(c1cc(OC)c(OC)c(OC)c1)c1ccc2c(c1)c(CO)cn2C | 2000 nM | 250 nM | 310 nM | 3200 nM |  |  |  |  | 
91% | 5000 nM | C=C(c1cc(OC)c(OC)c(OC)c1)c1ccc2c(c1)c(C(=O)O)cn2C | 550 nM | 1100 nM | 880 nM | 1100 nM |  |  |  |  | 
95% | 4000 nM | C=C(c1ccc2c(c1)c(C=NO)cn2C)c1ccc(OC)c(OC)c1OC | 320 nM | 270 nM | 34 nM | 290 nM |  |  |  |  | 
37% |  | COc1cc(C(=O)c2nc3ccc(Br)cc3n2C)cc(OC)c1OC | 2700 nM | 2400 nM | 2300 nM | 10000 nM |  |  |  |  | 
93% | 2600 nM | C=C(c1cc(OC)c(OC)c(OC)c1)c1ccc2c(c1)c(C=NO)cn2C | 33 nM | 21 nM | 6.2 nM | 30 nM | Active |  |  |  | 
97% | 4700 nM | C=C(c1ccc2c(ccn2C)c1)c1ccc(OC)c(OC)c1OC | 310 nM | 280 nM | 32 nM | 730 nM |  |  |  |  | 
36% |  | C=C(c1cc(OC)c(OC)c(OC)c1)c1ccc2[nH]ccc2c1 | 5100 nM | 3600 nM | 2100 nM | 9000 nM |  |  |  |  | 
100% | 900 nM | C=C(c1cc(OC)c(OC)c(OC)c1)c1ccc2c(c1)c(C=O)cn2C | 62 nM | 28 nM | 20 nM | 3000 nM | Active |  |  |  | 
96% |  | COc1cc(/C(=C\C=O)c2ccc3c(c2)c(C=O)cn3C)cc(OC)c1OC | 170 nM | 29 nM | 30 nM | 320 nM |  |  |  |  | 
12% |  | C=C(c1cc(OC)c(OC)c(OC)c1)c1ccc2c(c1)c(C=NN)cn2C | 300 nM | 180 nM | 38 nM | 3200 nM |  |  |  |  | 

inhibition (Bos taurus) | IC50 [1] | Compound | IC50 (HT-29) | IC50 (HL-60) | IC50 (HeLa [2]) | IC50 (A549) | inhibition (HeLa [3]) | Activity (HeLa [4]) | Activity (HeLa [5]) | Activity (HeLa [6]) | Activity (HeLa [7])
61% | 16900 nM | COc1cc(C(=O)c2ccc3c(c2)c(C=O)cn3C)cc(OC)c1OC | 3000 nM | 310 nM | 320 nM | > 10000 nM |  |  |  |  | 
98% | 7900 nM | COc1cc(C(=O)c2ccc3c(ccn3C)c2)cc(OC)c1OC | 27 nM | 27 nM | 25 nM | 190 nM |  |  |  |  | 
100% | 1000 nM | COc1cc(C(C)c2ccc3c(ccn3C)c2)cc(OC)c1OC (stereo not drawn) | 3.8 nM | 0.33 nM | 0.64 nM | 6.8 nM | Active | Active | Active | Active | >85%
88% | 7000 nM | COc1cc(C(=CC=O)c2ccc3c(c2)c(C=O)cn3C)cc(OC)c1OC | 220 nM | 33 nM | 31 nM | 340 nM |  |  |  |  | 
87% |  | COc1ccc(C(C)c2ccc3c(ccn3C)c2)c(OC)c1OC (stereo not drawn) | 330 nM | 370 nM | 310 nM | 470 nM |  |  |  |  | 
0% |  | COc1cc(C(C)c2ccc3[nH]cc(C=O)c3c2)cc(OC)c1OC (stereo not drawn) | 5800 nM | 5400 nM | 5800 nM | 9100 nM |  |  |  |  | 
40% |  | COc1ccc(C(=O)c2ccc3c(c2)c(C#N)cn3C)c(OC)c1OC | 310 nM | 290 nM | 270 nM | 2000 nM |  |  |  |  | 
2% |  | COc1cc(C(=O)c2ccc3c(c2)c(C(=O)O)cn3C)cc(OC)c1OC | > 10000 nM | > 10000 nM | 7000 nM | > 10000 nM |  |  |  |  | 
0% |  | COc1cc(C(=O)c2ccc3ocnc3c2)cc(OC)c1OC | 2800 nM | 470 nM | 340 nM | 10000 nM |  |  |  |  | 
0% |  | COc1ccc(C(C)c2ccc3c(c2)c(C=NN)cn3C)c(OC)c1OC (stereo not drawn) | 3200 nM | 1800 nM | 430 nM | > 10000 nM |  |  |  |  | 
93% | 900 nM | C=C(c1cc(OC)c(OC)c(OC)c1)c1ccc2c(c1)c(C(N)=O)cn2C | 0.51 nM | 0.11 nM | 0.25 nM | 1.8 nM | Active | Active | Active | Active | >85%
90% | 4700 nM | COc1cc(C(=CC#N)c2ccc3c(c2)c(C#N)cn3C)cc(OC)c1OC | 2.1 nM | 4.8 nM | 3.5 nM | 4.9 nM | Active | Active | Active | Active | >85%
22% |  | COc1cc(C(O)c2nc3ccc(Br)cc3n2C)cc(OC)c1OC (stereo not drawn) | > 10000 nM | > 10000 nM | > 10000 nM | > 10000 nM |  |  |  |  | 
32% |  | C=C(c1ccc2c(c1)c(CO)cn2C)c1ccc(OC)c(OC)c1OC | 460 nM | 220 nM | 300 nM | 440 nM |  |  |  |  | 
5% |  | COc1cc(C(C)c2ccc3[nH]ccc3c2)cc(OC)c1OC (stereo not drawn) | 3300 nM | 3400 nM | 2300 nM | 4900 nM |  |  |  |  | 
98% | 5900 nM | COc1ccc(C(=CC=O)c2ccc3c(c2)c(C=O)cn3C)c(OC)c1OC | 300 nM | 300 nM | 300 nM | 350 nM |  |  |  |  | 

Compound | inhibition (Bos taurus) | IC50 [1] | IC50 (HT-29) | IC50 (HL-60) | IC50 (HeLa [2]) | IC50 (A549) | inhibition (HeLa [3]) | Activity (HeLa [4]) | Activity (HeLa [5]) | Activity (HeLa [6]) | Activity (HeLa [7])
C=C(c1cc(OC)c(OC)c(OC)c1)c1ccc2c(ccn2C)c1 | 96% | 700 nM | 3.1 nM | 2.8 nM | 2.7 nM | 28 nM |  |  |  |  | 
